Experimental data as given in PubChem BioAssay AID623869 (Vanderbilt High Throughput Screening Facility, 2012).
Screen size: about 2,100 compounds; about 75 (4%) were called active. This is one part of a sample in which actives are shown more often than they occur.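 The calls were made as follows: active = calcium fluorescence trace judged by eye to show a response, as agonist, enhancer of the glutamate response, or inhibitor; inactive = trace judged by eye to show no response.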

Biological target: Metabotropic glutamate receptor 8 (Rattus norvegicus) (UniProt P70579)
Assay: rat mGlu8 modulation via Gqi9 calcium signal, confirmation, counter-screen for GIRK activator project, cell-based, HEK293 rmGlu8, Gqi9 chimera, Fluo-4 calcium (AID 623869)
Conditions: HEK293 rmGlu8/Gqi9 calcium flux, Fluo-4 fluorescence; glutamate at EC20 added after compound
Method in brief: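 Material: rat mGlu8 HEK-293 cells with transient Gqi9; medium: HEPES-buffered HBSS, pH 7.4; reagent: EC20 glutamate; dosing: one dose, 20 µM addition solution, 0.2% DMSO; incubation: compound 4 min before glutamate, then 2 min recording; measured by: Fluo-4 calcium fluorescence, 1 Hz; evaluation: F/F0 fluorescence traces judged visually for each well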

Chain of Metabotropic glutamate receptor 8 (Rattus norvegicus) (P70579 whole entry, looked up): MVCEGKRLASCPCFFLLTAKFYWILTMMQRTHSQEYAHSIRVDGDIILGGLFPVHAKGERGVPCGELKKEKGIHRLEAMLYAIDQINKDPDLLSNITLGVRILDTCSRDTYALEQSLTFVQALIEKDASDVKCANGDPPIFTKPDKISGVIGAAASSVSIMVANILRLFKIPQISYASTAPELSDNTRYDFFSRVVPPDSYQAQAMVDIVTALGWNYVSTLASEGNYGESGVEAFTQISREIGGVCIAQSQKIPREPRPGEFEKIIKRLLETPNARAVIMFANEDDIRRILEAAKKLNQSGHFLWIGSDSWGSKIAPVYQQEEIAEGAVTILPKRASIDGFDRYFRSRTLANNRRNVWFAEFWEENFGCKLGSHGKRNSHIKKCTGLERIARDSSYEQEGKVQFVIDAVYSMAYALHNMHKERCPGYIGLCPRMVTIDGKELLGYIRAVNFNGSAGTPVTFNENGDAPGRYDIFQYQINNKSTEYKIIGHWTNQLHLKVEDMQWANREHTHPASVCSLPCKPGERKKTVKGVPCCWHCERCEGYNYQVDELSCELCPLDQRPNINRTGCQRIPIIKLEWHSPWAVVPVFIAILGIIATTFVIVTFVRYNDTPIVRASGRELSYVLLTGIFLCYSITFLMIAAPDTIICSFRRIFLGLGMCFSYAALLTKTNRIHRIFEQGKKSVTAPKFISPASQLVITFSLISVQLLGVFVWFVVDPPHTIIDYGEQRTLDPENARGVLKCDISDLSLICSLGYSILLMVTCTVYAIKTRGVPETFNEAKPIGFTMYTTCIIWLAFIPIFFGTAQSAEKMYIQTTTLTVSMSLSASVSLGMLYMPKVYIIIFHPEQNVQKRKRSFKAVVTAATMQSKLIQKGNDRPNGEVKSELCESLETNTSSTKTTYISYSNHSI

SMILES	outcome
O=C(NCc1ccccc1)c1ccc2c(=O)n(CCCN3CCCC3=O)c(=S)[nH]c2c1	active; -1
COc1ccc2nc(N3C(=O)/C(=C/c4ccccc4)NC3=S)sc2c1	inactive; 0
S=C(Nc1ccc(Cl)cc1)c1nc2ccccc2[nH]1	inactive; 0
CCOC(=O)c1sc(NC(=S)NC(=O)c2ccco2)nc1C	inactive; 0
CCc1cccc(NC(=O)CSC2=NS(=O)(=O)c3ccccc32)c1	inactive; 0
CC(=O)c1cccc(NC(=S)NC(=O)c2cccc(Cl)c2)c1	inactive; 0
C/C(=N/NC(=O)c1cc(Cl)ccc1O)C12CC3CC(CC(C3)C1)C2	active; 1
O=C(NC(=S)Nc1ccc(N2CCOCC2)c(Cl)c1)c1cncc(Br)c1	inactive; 0
O=C1Nc2ccccc2C12OCC1(CO2)COC2(OC1)C(=O)Nc1ccccc12 (stereo not given)	active; 2
C=CCN(CC=C)C(=S)NC(=O)c1ccc(OC)c(Br)c1	inactive; 0
Cc1ccc(CSc2ncnc3c2cnn3-c2ccc(C)cc2)cc1	inactive; 0
Cc1cccc(NC(=O)NC(=S)NC(=O)c2ccccc2)c1	inactive; 0
Cc1cccc(C)c1NC(=S)NC(=O)CCc1ccccc1	inactive; 0
CCOC(=O)c1sc2ncnc(NCc3ccco3)c2c1C	active; 2
COC(=O)c1onc(C(=O)c2ccccc2)c1C(=O)OC	inactive; 0
COc1cccc(-n2c(SCC(=O)NCCC3=CCCCC3)nc3n[nH]c(C)c3c2=N)c1	inactive; 0
S=c1[nH]nc(-c2cc3c(s2)-c2ccccc2CC3)o1	active; -1
Cc1cc(C)c2[nH]c(=S)cc(C)c2c1	inactive; 0
CCCCOc1ccc(C(=O)NNC(=S)NC(=O)CC)cc1	inactive; 0
CCCCOC(=S)NC(=O)c1sc2ccccc2c1Cl	inactive; 0
COc1ccc(NC(=S)Nc2ccc(OCc3ccccc3)cc2)cc1OC	inactive; 0
COC(=O)c1c(NS(=O)(=O)c2cccs2)sc2c1CCCC2	inactive; 0
C=CCN(CC=C)C(=S)NC(=O)/C=C/c1ccc(C)cc1	inactive; 0
Cc1cccc(NC(=S)N/C(=N/S(=O)(=O)c2ccccc2)c2ccccc2)c1	inactive; 0
Cc1ccccc1C(=O)Nc1ccccc1C(=O)N/N=C\c1ccco1	inactive; 0
CCCCCC(=O)NC(=S)NNC(=O)c1ccc([N+](=O)[O-])cc1	active; 1
Cc1ccc(-n2ncc3c(SCc4ccccc4)ncnc32)cc1	inactive; 0
Cc1[nH]n2c(=O)cc(C(C)(C)C)nc2c1-c1ccccc1	inactive; 0
Cc1cccc(C(=O)NC(=S)Nc2ccccc2C(F)(F)F)c1	inactive; 0
CCC(=O)n1nc(-c2cccnc2)nc1NCc1ccc(OC)cc1	inactive; 0
